16 molecules from ChEMBL document CHEMBL1128466, “Synthesis and antimalarial activities of several fluorinated artemisinin derivatives” (1995) can be followed below.

Assay type in all cases: functional
The subject of experiment [1] is Plasmodium falciparum. Nature of the experiment: Relative activity against Plasmodium falciparum D6 compared to artemisinin as IC50 ratio.
Experiment [2] deals with Plasmodium falciparum. Nature of the experiment: Relative activity against Plasmodium falciparum W-2 compared to of IC50 value of artemisinin as IC50 ratio.
Experiment [3] deals with Plasmodium falciparum. Nature of the experiment: Relative activity against Plasmodium falciparum FCR3 compared to artemisinin as IC50 ratio. The method, boiled down: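 In vitro screen of P. falciparum strain FCR3 cultures by a modified Desjardins method. The value is the ratio of artemisinin activity to that of each fluorinated derivative.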
The subject of experiment [4] is Plasmodium falciparum. Nature of the experiment: Relative activity against Plasmodium falciparum D6 compared to arteether as IC50 ratio.
Experiment [5] deals with Plasmodium falciparum. Nature of the experiment: Relative activity against Plasmodium falciparum W2 compared to arteether as IC50 ratio.

In the case of `CCO[C@H]1O[C@@H]2O[C@@]3(C)CC[C@H]4[C@H](C)CC[C@@H]([C@@]1(C)O)[C@@]24OO3`, the Ratio with Plasmodium falciparum [1] is listed as 0.08; with Plasmodium falciparum [2], 0.06.

As for `C[C@@H]1CC[C@H]2[C@@](C)(O)[C@@H](OCc3cccc(F)c3)O[C@@H]3O[C@@]4(C)CC[C@@H]1[C@]32OO4`, the Ratio in the experiment with Plasmodium falciparum [3] is on record as 0.11.

For the molecule `C[C@H]1[C@@H](CC(C)(F)F)O[C@@H]2O[C@@]3(C)CC[C@H]4[C@H](C)CC[C@@H]1[C@@]24OO3`, the Ratio is 0.4 in the experiment with Plasmodium falciparum [4], 0.3 in the experiment on Plasmodium falciparum [5], 1.2 with Plasmodium falciparum [1] and 0.5 with Plasmodium falciparum [2].

Consider `C[C@H]1[C@@H](CC(F)F)O[C@@H]2O[C@@]3(C)CC[C@H]4[C@H](C)CC[C@@H]1[C@@]24OO3`, for which the Ratio in the experiment on Plasmodium falciparum [4] came out at 1.3; in the experiment with Plasmodium falciparum [5], 0.73; in the experiment on Plasmodium falciparum [1] it was 3.8; with Plasmodium falciparum [2] it was 1.1.

In the case of `C[C@@H]1CC[C@H]2[C@@](C)(O)[C@@H](OCc3c(F)c(F)c(F)c(F)c3F)O[C@@H]3O[C@@]4(C)CC[C@@H]1[C@]32OO4`, in the experiment on Plasmodium falciparum [3], the Ratio stood at 0.1.

Consider `CCO[C@H]1O[C@@H]2O[C@@]3(C)CC[C@H]4C(C)=C(F)C[C@@H]([C@H]1C)[C@@]24OO3`, for which the Ratio is 0.2 in the experiment with Plasmodium falciparum [4], 0.3 in the experiment on Plasmodium falciparum [5], 0.6 in the experiment with Plasmodium falciparum [1] and 0.5 in the experiment on Plasmodium falciparum [2].

On to `CCO[C@H]1O[C@@H]2O[C@@]3(C)CC[C@H]4[C@H](C)C(F)(F)C[C@@H]([C@H]1C)C24OO3` (single isomer, unassigned), for which the Ratio stood at 0.5 in the experiment on Plasmodium falciparum [4], 0.8 with Plasmodium falciparum [5], 1.4 in the experiment with Plasmodium falciparum [1] and 1.2 in the experiment with Plasmodium falciparum [2].

Turning to `CCO[C@H]1O[C@@H]2O[C@@]3(C)CC[C@H]4[C@H](C)C(=O)C[C@@H]([C@H]1C)[C@@]24OO3`, the Ratio stood at 0.05 in the experiment on Plasmodium falciparum [4], 0.6 with Plasmodium falciparum [5], 0.5 in the experiment with Plasmodium falciparum [1] and 1.2 in the experiment with Plasmodium falciparum [2].

Turning to `CCO[C@H]1O[C@@H]2O[C@@]3(C)CC[C@H]4[C@H](C)CC[C@@H]([C@]1(C)O)[C@@]24OO3`, the Ratio came to 0.45 in the experiment on Plasmodium falciparum [1] and 0.3 in the experiment on Plasmodium falciparum [2].

As for `CCO[C@H]1O[C@@H]2O[C@@]3(C)CC[C@H]4[C@H](C(F)F)CC[C@@H]([C@H]1C)[C@@]24OO3`, the Ratio in the experiment with Plasmodium falciparum [4] is 0.3; in the experiment on Plasmodium falciparum [5], 1.5; in the experiment with Plasmodium falciparum [1], 1; in the experiment with Plasmodium falciparum [2], 2.

On to `CCO[C@H]1O[C@@H]2O[C@@]3(C)CC[C@H]4[C@H](C=O)CC[C@@H]([C@H]1C)[C@@]24OO3`, for which the Ratio in the experiment on Plasmodium falciparum [4] is given as 0.1; in the experiment with Plasmodium falciparum [5], 0.8; in the experiment on Plasmodium falciparum [1], 1.2; in the experiment with Plasmodium falciparum [2] it was 1.4.

On to `C[C@@H]1CC[C@H]2[C@@](C)(O)[C@@H](OCc3ccc(F)cc3)O[C@@H]3O[C@@]4(C)CC[C@@H]1[C@]32OO4`, for which the Ratio in the experiment on Plasmodium falciparum [3] is 0.1.

For the molecule `C[C@@H]1CC[C@H]2[C@@](C)(O)[C@@H](OCc3ccccc3F)O[C@@H]3O[C@@]4(C)CC[C@@H]1[C@]32OO4`, in the experiment with Plasmodium falciparum [3], the Ratio was 0.11.

Regarding `C[C@@H]1CC[C@H]2[C@](C)(O)[C@@H](OCC(F)(F)F)O[C@@H]3O[C@@]4(C)CC[C@@H]1[C@]32OO4`, the Ratio in the experiment with Plasmodium falciparum [1] came out at 1.8; in the experiment with Plasmodium falciparum [2], 1.5.

As for `C[C@H]1[C@@H](OCc2ccc(F)cc2)O[C@@H]2O[C@@]3(C)CC[C@H]4[C@H](C)CC[C@@H]1[C@@]24OO3`, the Ratio in the experiment with Plasmodium falciparum [3] was 0.04.

For `C[C@@H]1CC[C@H]2[C@@](C)(O)[C@@H](OCC(F)(F)F)O[C@@H]3O[C@@]4(C)CC[C@@H]1[C@]32OO4`, the Ratio in the experiment on Plasmodium falciparum [1] stood at 0.15; in the experiment with Plasmodium falciparum [2] it was 0.14.
